Experiment: Toxicity liver stage against HepG2, at 10uM
Format: cell-based
Design: test concentration 10 uM, cell line HepG2-A16-CD81EGFP
Settings: human, HepG2-A16-CD81EGFP cells; read-out: INHIBITION
Method in brief: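 Uninfected HepG2-A16-CD81EGFP cells, 3 × 10^3 per well, 1536-well, plated on prespotted compound at 10 μM final, parasite-free screening media added to match infected plates; puromycin 10 μM positive, DMSO 0.5% negative; run in parallel with 48 h PbLuc assay at 37 °C, 5% CO2; viability by CellTiter-Glo luminescence, normalized to controls.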

SMILES	cytotoxicity at 10 µM [%]
CCS(=O)(=O)N1CCc2ccc(NC(=O)NCc3ccccc3)cc21	10.9
CC(C)n1ncc2c1NC(=O)CC21C(=O)Nc2c(Cl)cc(Br)cc21 (stereo not drawn)	-5.15
CC1CCN(S(=O)(=O)c2cccn(CC(=O)NC(C)(C)C)c2=O)CC1	0.00219
O=C(C1CCCC1)N1CC(c2nc(Cc3ccccc3)no2)C1	4.84
CSCC(C)(O)CNS(=O)(=O)c1ccc(Br)cc1 (stereo not drawn)	-1.61
O=C(O)CC(CC(=O)NCc1ccsc1)c1cccs1 (stereo not drawn)	-8.43
CC(=O)c1ccc(S(=O)(=O)Nc2cnn(C3CCOCC3)c2)cc1	-2.25
O=C(NC1CC1)N1CC[C@@H](O)[C@@H]1Cc1ccccc1	1.91
CCCS(=O)(=O)N1Cc2nccn2CC(Cn2cccn2)C1 (stereo not drawn)	-120
CN(C)c1nccc(N2CCO[C@H]3CN(Cc4ccco4)C[C@H]32)n1	-122
COCCNC(=O)c1cn(C(C)(C)C)c2ncccc12	2.74
Cc1ccc(C2CCCCCN2Cc2cn(C)nc2C)cc1 (stereo not drawn)	-8.56
Cc1cnc(N2CC3(CCN(C(=O)c4ccoc4)C3)C2)nc1	-10.1
CN1C[C@H]2CCN(C(=O)NC3CCCC3)CC[C@H]2S1(=O)=O	2.66
CC(C)Nc1nc(O)cc(C2CC(=O)N(C3CCCCC3)C2)n1 (stereo not drawn)	4.5
Fc1ccc2[nH]c3c(c2c1)CCN1C(c2ccccn2)N2CCC31CC2 (stereo not drawn)	6.16
Cc1nonc1CN(C)Cc1cnn(-c2ccc(F)cc2)c1	-16.3
CN1CCCC1c1ccnc(-c2ccccc2)n1 (stereo not drawn)	2.77
Cc1cccc(CNC(Cc2ccsc2)c2nccs2)n1 (stereo not drawn)	2.83
Cn1cc(C(=O)N2CCN(c3ccccc3)CC2)ccc1=O	-0.408
O=C(C1CCC1)N1CCOc2cccc(F)c21	0.877
CC(C)(C)c1cc(NC(=O)CN(Cc2cccs2)Cc2cccs2)on1	14.2
CCCc1c(C(=O)N2CCN(Cc3ccccn3)CC2)cnn1C	-1.96

SMILES	cytotoxicity at 10 µM [%]
CCc1noc(C(C)N2CCC(NS(=O)(=O)c3cccs3)CC2)n1 (stereo not drawn)	8.45
COc1cccc(COC(C)C(=O)N(C)Cc2nnc3n2CCC3)c1 (stereo not drawn)	6.32
CC(C)CCN(C)Cn1ncc2cn(-c3ccccc3)nc2c1=O	6.72
Cc1ccc(C(C)NC(=O)CSCC(N)=O)cc1 (stereo not drawn)	3.37
O=c1n(CCNCc2ccc3ccccc3c2)nc2ccccn12	18.6
Cc1ccc(C(C)NCCc2nccn2Cc2ccccc2)o1 (stereo not drawn)	1.98
COCCNC(=O)NC(c1ccccc1)c1ccccc1OC (stereo not drawn)	-0.238
CCN(C(=O)CN1CCCC1c1c(C)nn(C)c1OC)C1CC1 (stereo not drawn)	-0.54
CC1CCCN(CCCNC(=O)Cc2csc(-c3ccoc3)n2)C1 (stereo not drawn)	3.39
CC(C)(C)n1ncc2c(=O)[nH]c(N3CC(O)C3)nc21	-8.61
CCC(C)(NCC(=O)NC(C)C)c1nccs1 (stereo not drawn)	3.26
CC(C)C(C(=O)N1CCCN(Cc2cscn2)CC1)n1cncn1 (stereo not drawn)	-2.1
CC(C)CN1CCC(NC(=O)c2ccc(F)cc2Cl)CC1	-17.1
CC(CN1CCOCC1)NC(=O)c1cc(Cl)c2c(c1)OCCO2 (stereo not drawn)	-1.4
Cc1ccc(OCCN(C)Cc2cscn2)cc1	0.51
O=C(Nc1nncs1)N(Cc1cccc(F)c1)C1CC1	47.6
O=C(Nc1ccc(F)cc1)NC1(CCO)CCOCC1	22.3
CC1CN(C(=O)c2ccn(C)c(=O)c2)c2ccccc2NC1=O (stereo not drawn)	2.94
COc1ccc(Cl)cc1-c1cc(NC(=O)C2COCCO2)[nH]n1 (stereo not drawn)	-29.1
NC(=O)NC(=O)CNC1(c2ccc(Cl)cc2)CCC1	9.23
Cc1ccc(-n2nc(C)cc2N)nn1	16
COCCOc1cc(C(=O)N2CC(C)c3ccccc32)ccn1 (stereo not drawn)	2.16
N#CC1(NC(=O)Cn2nnc(-c3cc4ccccc4o3)n2)CCCC1	0.696

SMILES	cytotoxicity at 10 µM [%]
Cc1cc(C)n(-c2cncc(NCCNC(=O)C(C)C)n2)n1	-2.91
COCc1nc(NCC2CCS(=O)(=O)C2)c2cnn(C)c2n1 (stereo not drawn)	-5.97
Cc1cccnc1CCNC(=O)CC1C(=O)NCCN1CCC(C)C (stereo not drawn)	9.01
Cc1nc(O)cc(CCNc2nccc(CCC(F)(F)F)n2)n1	-149
O=C(c1ccc(Cn2cnnn2)cc1)N1CCC(c2ccncc2)CC1	0.571
COCc1noc(CN2CC(Cc3ccccc3)CC2=O)n1 (stereo not drawn)	-0.472
CCn1nc(C)c(NC(=O)CN(C)C(C)c2nccs2)c1C (stereo not drawn)	-143
CCCn1ncc(C(=O)NCc2n[nH]c3c2CCCCC3)c1C	8.72
CN(Cc1cc(C(C)(C)C)n[nH]1)C(=O)c1ccccc1C1CCNC1 (stereo not drawn)	-2.32
COCCc1noc(Cn2ccc3ncccc3c2=O)n1	-2.59
Cn1cnnc1CN1CCC2(CCCN(C3CCCCC3)C2=O)C1 (stereo not drawn)	-117
CC(C)(O)CCc1cccc(C(=O)NCCC2CCOC2)c1 (stereo not drawn)	-1.94
Cc1nc(C(C)N(C)Cc2nc(CCC(C)C)no2)c(C)s1 (stereo not drawn)	-4.76
Cc1ccc2oc(CN3CCC(C(=O)O)(n4ccnc4)CC3)c(C)c2c1	-9.06
O=C(c1cccc(S(=O)(=O)NCCc2ccccn2)c1)N1CCOCC1	-0.764
COCCC1(CO)CCCN(Cc2ccncc2)C1 (stereo not drawn)	-141
O=C(CC1CNCCO1)N1CCC(c2cc(N3CCCC3)ncn2)CC1 (stereo not drawn)	5.81
Cn1cc(-c2cc(C(F)F)n3nc(CCC(=O)O)nc3n2)cn1	1.61
O=C(NCC1CCOC1)c1csc(-c2ccc(F)cc2)n1 (stereo not drawn)	-3.06
Cc1nc(C2CCCN(C(=O)CCCn3cccn3)C2)sc1C (stereo not drawn)	-0.317
COc1ccnc(N2CCN(CC(=O)N3CCC(C)CC3)CC2)n1	-3.63
Cn1ccnc1CN1CCCN(C(=O)c2ccc(O)nc2)CC1	-26.3
COCCCN1CCN(CCOC)C(C)C1 (stereo not drawn)	-13.4

SMILES	cytotoxicity at 10 µM [%]
Cc1nc(CN(C)C2CCN(CC3CCCC3)C2)no1 (stereo not drawn)	-5
O=C(CN1CCN(c2nccs2)CC1)Nc1cccnc1	-4.23
Cc1cccc(-c2ccc(C(=O)NCC3CCCOC3)c(=O)[nH]2)c1 (stereo not drawn)	-15.7
c1ncn(CC2CCCN(Cc3cn4ccsc4n3)C2)n1 (stereo not drawn)	-7.04
Cc1occc1CNC(=O)N1CCC(Cc2cnn(C)c2)C1 (stereo not drawn)	-11.1
Cc1ncsc1C(=O)N(C)Cc1ccsc1	-9.8
c1ccc(-c2noc(CN3CCCC(Cn4cncn4)C3)n2)nc1 (stereo not drawn)	3.12
Cc1cc(CN2CCN(C(=O)NCc3ccc(C)s3)CC2)on1	-4.56
CC(C)c1noc(CN2CCC(c3ccnn3CCO)CC2)n1	-18.6
Clc1ccc(-c2nc(CN3CCCC3Cn3cncn3)co2)cc1 (stereo not drawn)	-1.66
COc1ncccc1CNC(=O)N1CCCC1c1ccsc1 (stereo not drawn)	-15.9
Cc1cc(C)n(C2CN(CC(O)c3ccc(C(F)(F)F)cc3)C2)n1 (stereo not drawn)	-5.94
CC(C)c1nc(CN2CCCN(Cc3nccn3C)CC2)no1	1.13
Cc1cc(C2CCCN(C(=O)COc3cc(C)on3)C2)n[nH]1 (stereo not drawn)	-3.87
Cc1ccc(CNCC2CCN(CC(O)c3ccccc3)CC2)o1 (stereo not drawn)	-3.33
COCCC(=O)N1CCCN(Cc2nccn2C(C)C)CC1	-10.1
COCc1nc(C(=O)N2CCCC2c2cccc(C)c2)cs1 (stereo not drawn)	-8.93
CC(C)C(=O)NCc1ccc(N2CCCC2)nc1	-18.4
CCCc1nc(C)c(C(=O)NCCNc2ncccc2C#N)s1	-19.5
COCCCNC(=O)Nc1ccc(F)c(C(N)=O)c1	-12.9
Cc1cnn(CC2CCCCN2c2nn3cc(C)nc3s2)c1 (stereo not drawn)	-18.4
CCCc1n[nH]c(C2CN(CCc3cccs3)CCO2)n1 (stereo not drawn)	4.1
Cc1ccc(CC(=O)N2CCCN(Cc3nccn3C)CC2)cn1	-22.3

SMILES	cytotoxicity at 10 µM [%]
CN1CCN(C2CCN(Cc3nnc(C(C)(C)C)o3)CC2)C1=O	-16.2
O=C(NCCCNc1ccc(C(F)(F)F)cn1)c1ccc(F)cc1F	3.61
Cc1ccc(C(=O)Nc2cc(F)ccc2OCC2CCCO2)cn1 (stereo not drawn)	0.207
CCc1nc(CC(=O)N2CCCC2CN2CCCC2)cs1 (stereo not drawn)	7.27
COc1cccc(Nc2nc(C3CCCNC3)c3ccccn23)c1 (stereo not drawn)	-0.47
O=C1COC2(CCN(Cc3ccoc3)CC2)CN1c1ccccc1	-122
O=c1cccnn1CC1CN(CC2CCCC2)Cc2nccn2C1 (stereo not drawn)	5.03
Cc1ccc2c(c1)C(NC(=O)N(C)C)CC21CCN(C)CC1 (stereo not drawn)	10.4
O=C(c1cscn1)N1CC[C@@H]2[C@@H]1CCN2C1CCOCC1	2.11
O=C(N1CCOCC1)[C@@]12CCO[C@@H]1CCN(CCN1CCCCC1)C2	-3.78
Cc1ccc(C(N)c2cccc(S(C)(=O)=O)c2)c(C)c1 (stereo not drawn)	-6.44
CNC(=O)[C@H]1C[C@@H]2CN(S(=O)(=O)c3cccc(F)c3)C[C@@H]2N1C	-4.94
Cc1nc(CN2CCN(C3CCOC3)Cc3cccnc32)cs1 (stereo not drawn)	8.91
CN(C)C(=O)[C@@H]1C[C@H]2OCC[C@H]2N(CCOc2ccc(Cl)cc2)C1	-124
Cc1noc(C)c1CN1CCO[C@H]2CN(Cc3cnn(C)c3)C[C@H]21	-0.292
Cn1cccc1C(=O)N1CCC2(CC1)CC(N1CCOCC1)C2	-8.25
O=C([C@@H]1C[C@@H]2CCN(C3CCOCC3)C[C@@H]2O1)N1CCCC1	6.81
COCCN1CC[C@@H]2O[C@@H](COCC(=O)N3CCCC3)CC[C@@H]21	-18.1
CCc1c(C)[nH]c(C2(N)CCCC2)nc1=O	-0.327
COC1COC2(CCN(Cc3cccc(C#N)c3)CC2)C1 (stereo not drawn)	-1.75
N#Cc1ccc(C(=O)O)nc1C=Cc1cccc(F)c1	8
